# In the library only some 5.9% were active in any assay of this set; here they are far more common.
# KDM4C inh – inhibitors of GASC-1 (KDM4C) histone demethylase, primary screen, biochemical, single concentration HTS | Lysine-specific demethylase 4C (Homo sapiens), Q9H3R0 | GST-KDM4C 2-372, H3K9me3 peptide, LANCE TR-FRET | inhibition, % at 12.5 µM | hit rate 0.15% among 96,000 | AID 720574, 2013;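 active = mean replicate inhibition above about 25%, with at least 55% of replicates also reaching it, limit read from the data, passing the limit was not always enough; inconclusive = only one of those two conditions met; inactive = neither condition met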
# Target sequence (Q9H3R0 2-372 limits assumed): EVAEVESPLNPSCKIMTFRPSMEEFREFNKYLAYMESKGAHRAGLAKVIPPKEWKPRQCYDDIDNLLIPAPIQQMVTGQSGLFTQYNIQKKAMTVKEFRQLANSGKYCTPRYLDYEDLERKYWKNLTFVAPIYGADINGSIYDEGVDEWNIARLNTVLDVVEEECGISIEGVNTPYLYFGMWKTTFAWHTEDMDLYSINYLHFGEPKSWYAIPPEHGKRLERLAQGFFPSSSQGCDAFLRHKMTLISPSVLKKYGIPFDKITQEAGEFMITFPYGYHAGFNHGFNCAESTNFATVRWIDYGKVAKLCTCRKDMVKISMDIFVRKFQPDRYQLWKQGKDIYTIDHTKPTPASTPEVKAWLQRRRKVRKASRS
#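 Compound: one test concentration per compound; Material: GST-GASC-1 enzyme fragment 2-372; Amount: GASC-1 enzyme at 10 nM final in reaction; Also added: H3K9me3 peptide substrate, Fe(II), 2-oxoglutarate; Technique: LANCE TR-FRET; Times: 30 min demethylation and 1 h detection at room temperature.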
# IDH1 mut inh – inhibitors of IDH1 R132H reductase, primary screen, biochemical, plate reader, single point; Isocitrate dehydrogenase [NADP] cytoplasmic (Homo sapiens), O75874; diaphorase/resazurin fluorescence, 60 min; inhibition, % at 10 µM; hit rate 0.18% among 70,000; AID 624101, 2012; in the data active = inhibition above about 34%; inconclusive = no clear call, values can overlap the other calls; inactive = below about 11%;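 note: 0% = DMSO and 100% = no enzyme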
# T cruzi growth – T. cruzi intracellular proliferation inhibitors, primary screen, cell-based, beta-gal Tulahuen parasites, NIH3T3 host, luminescence; T. cruzi beta-gal in NIH3T3, GalScreen luminescence, 90 h; inhibition, % at 8.34 µM; hit rate 5.9% among 77,000; AID 624255, 2012;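 active = mean inhibition above about 93%, with at least 55% of replicates each passing it, limit read from the data, passing the limit was not always enough; inconclusive = only one of those two conditions holds; inactive = neither condition holds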
# Pf Dd2 inh – P. falciparum Dd2 growth inhibitors, primary screen, SYBR Green fluorescence, single dose replicates; hit rate 2.3% among 94,000; 72 h; active compounds read low; activity change, % at 10 µM; AID 1159554, 2015; in the data active = activity change below about -80%; inconclusive = no clear call, values can overlap the other calls
# The depositor's hits bear a star; u = inconclusive; x = no result shown.
SMILES,KDM4C inh,IDH1 mut inh,T cruzi growth,Pf Dd2 inh
CC(/C=C/C(=O)NO)=C\c1ccccc1OC[C@@H]1[C@H]2C[C@H]3c4[nH]c5ccccc5c4CCN3C[C@@H]2CC[C@@H]1O,x,73.9*,x,x
Cc1ccc(S(=O)(=O)N(C)C[C@@H]2OCCCC[C@H](C)Oc3ccc(NC(=O)Nc4ccccc4)cc3C(=O)N([C@@H](C)CO)C[C@H]2C)cc1,0.1,x,66.2,-91.6*
Cc1ccc(S(=O)(=O)N(C)C[C@@H]2OCCCC[C@@H](C)Oc3ccc(NC(=O)Nc4ccc(F)cc4)cc3C(=O)N([C@H](C)CO)C[C@@H]2C)cc1,x,-0.5,x,-83.5*
COCC(=O)N(C)C[C@H]1Oc2ncc(C#CC(C)(C)O)cc2C(=O)N([C@@H](C)CO)C[C@H]1C,27.2*,2.2,-37.3,37.5
C[C@@H]1CCCCO[C@@H](CN(C)Cc2ccc(C(=O)Nc3ccccc3N)cc2)[C@@H](C)CN([C@H](C)CO)C(=O)c2cc(NC(=O)Nc3ccc(C(F)(F)F)cc3)ccc2O1,0.5,0.1,x,-82.8*
COc1ccc(CN(C)C[C@@H]2Oc3ccc(NC(=O)CCCCCC(=O)Nc4ccccc4N)cc3CC(=O)N([C@H](C)CO)C[C@@H]2C)cc1,-1.1,0.3,x,-84.7*
C[C@H](CO)N1C[C@H](C)[C@@H](CN(C)Cc2ccccc2)Oc2ccc(NC(=O)Nc3ccc(F)cc3)cc2CC1=O,-1.5,0.6,75.8,-88.3*
Cc1noc(C)c1S(=O)(=O)N(C)C[C@H]1OCCCC[C@@H](C)Oc2ccc(NC(=O)c3ccccc3)cc2C(=O)N([C@@H](C)CO)C[C@@H]1C,-0.5,x,34.9,-84.0*
O=C(CSC1=NCCN1)C1COc2ccccc2O1 (configuration not stated),x,38.6*,x,x
C[C@@H]1CN([C@H](C)CO)C(=O)c2cc(NC(=O)Nc3ccc4c(c3)OCO4)ccc2O[C@@H](C)CCCCO[C@H]1CN(C)Cc1ccc(Cl)c(Cl)c1,-4.0,x,95.8,-89.1*
N#Cc1ccc(-c2ccc3c(c2)[C@@H]2[C@@H](CCN2S(=O)(=O)c2ccccc2F)[C@@H](CO)N3)cc1,-0.6,x,31.8,11.7
C[C@@H]1CN([C@H](C)CO)S(=O)(=O)c2ccc(C#CCN(C)C)cc2O[C@@H]1CN(C)Cc1ccncc1,5.3,5.4,24.6,5.8
C[C@@H]1CCCCO[C@@H](CN(C)Cc2ccc(C(F)(F)F)cc2)[C@H](C)CN([C@@H](C)CO)C(=O)c2cc(NC(=O)Nc3ccc(F)cc3)ccc2O1,-0.2,2.1,93.8,-53.6
O=C(NCc1ccc(F)cc1)[C@@H]1[C@@H](CO)[C@@H]2Cn3c(cccc3=O)[C@H]1N2Cc1ccncc1,-2.1,x,-6.8,1.1
COc1ccc(NC(=O)Nc2ccc3c(c2)C(=O)N([C@H](C)CO)C[C@@H](C)[C@H](CN(C)S(=O)(=O)c2ccc(C)cc2)OCCCC[C@H](C)O3)cc1,0.5,1.0,72.5,-66.6
CS(=O)(=O)N(CC(=O)Nc1ccccc1C(F)(F)F)c1ccc2c(c1)OCCO2,x,0.2,x,x
C[C@H]1CN([C@@H](C)CO)C(=O)Cc2cc(NC(=O)c3ccncc3)ccc2O[C@@H]1CN(C)Cc1ccc(C(=O)Nc2ccccc2N)cc1,-0.6,0.8,x,-85.9*
COc1cccc(C#Cc2ccc3c(c2)O[C@@H](CN(C)C(=O)c2ccccn2)[C@H](C)CN([C@@H](C)CO)S3(=O)=O)c1,-2.6,0.1,u,-83.6*
COc1cc2c(cc1NC(=O)CCOc1ccccc1C)oc1ccccc12,x,0.6,x,x
CCOc1ccc(C)cc1S(=O)(=O)n1nnc2ccccc21,x,-0.2,x,x
Cc1noc(C)c1S(=O)(=O)Nc1ccc2c(c1)C(=O)N([C@H](C)CO)C[C@@H](C)[C@@H](CN(C)C(=O)Nc1cccc3ccccc13)OCCCC[C@@H](C)O2,-2.9,x,82.9,-88.1*
CC(C)Cc1nc(SC(C)C(=O)Nc2cccc(Cl)c2)n[nH]1 (configuration not stated),x,-0.1,x,x
COc1ccc(NC(=O)N(C)C[C@@H]2Oc3cc(C#CCC(C)C)ccc3S(=O)(=O)N([C@H](C)CO)C[C@H]2C)cc1,6.8,0.5,89.1,-34.4
COc1ccc2c3c([nH]c2c1)[C@H](CO)N(CC1CC1)CC31CCN(Cc2ccccc2F)CC1,-1.5,x,x,-84.8*
COc1ccc2c3c(n(C)c2c1)[C@H](CO)NCC31CCN(Cc2ccc(Cl)cc2)CC1,-1.4,x,x,-91.0*

# Source: PubChem BioAssay (Broad Institute)
